# Test results as given in ChEMBL document CHEMBL1121485, “Antiestrogens. Synthesis and evaluation of mammary tumor inhibiting activity of 1,1,2,2-tetraalkyl-1,2 -diphenylethanes” (1980).
# How the values were obtained:
# [1] = target: T1, Estrogen receptor (Bos taurus) (UniProt Q9XSB5+P49884); assay: Association constant for Estrogen receptor; assay type: protein assay
# [2] = target: T1, Estrogen receptor (Bos taurus); assay: Relative binding affinity for Estrogen receptor compared to 17-beta-estradiol; assay type: protein assay
# [3] = target: T2, Estrogen receptor (Mus musculus) (UniProt O08537+P19785); assay: Uterotrophic effect in mice as uterus dry weight(mg) compared to body weight(g) at 0 ug/day dose; assay type: functional, tissue-based
# T2 sequence (O08537 whole entry, looked up): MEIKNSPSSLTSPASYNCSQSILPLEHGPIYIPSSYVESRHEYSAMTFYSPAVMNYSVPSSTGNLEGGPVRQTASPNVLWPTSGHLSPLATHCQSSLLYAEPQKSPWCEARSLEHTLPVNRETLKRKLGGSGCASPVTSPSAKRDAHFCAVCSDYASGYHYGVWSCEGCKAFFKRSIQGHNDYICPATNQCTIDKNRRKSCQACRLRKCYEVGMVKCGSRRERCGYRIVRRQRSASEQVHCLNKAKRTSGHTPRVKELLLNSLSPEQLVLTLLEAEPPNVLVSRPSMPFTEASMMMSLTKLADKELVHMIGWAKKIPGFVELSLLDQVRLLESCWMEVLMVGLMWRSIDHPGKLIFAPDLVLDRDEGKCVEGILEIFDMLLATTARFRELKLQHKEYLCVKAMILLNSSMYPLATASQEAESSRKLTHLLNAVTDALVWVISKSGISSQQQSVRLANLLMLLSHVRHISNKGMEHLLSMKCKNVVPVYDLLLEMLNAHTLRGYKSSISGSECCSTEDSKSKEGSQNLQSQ
# T2 sequence (P19785 whole entry, looked up): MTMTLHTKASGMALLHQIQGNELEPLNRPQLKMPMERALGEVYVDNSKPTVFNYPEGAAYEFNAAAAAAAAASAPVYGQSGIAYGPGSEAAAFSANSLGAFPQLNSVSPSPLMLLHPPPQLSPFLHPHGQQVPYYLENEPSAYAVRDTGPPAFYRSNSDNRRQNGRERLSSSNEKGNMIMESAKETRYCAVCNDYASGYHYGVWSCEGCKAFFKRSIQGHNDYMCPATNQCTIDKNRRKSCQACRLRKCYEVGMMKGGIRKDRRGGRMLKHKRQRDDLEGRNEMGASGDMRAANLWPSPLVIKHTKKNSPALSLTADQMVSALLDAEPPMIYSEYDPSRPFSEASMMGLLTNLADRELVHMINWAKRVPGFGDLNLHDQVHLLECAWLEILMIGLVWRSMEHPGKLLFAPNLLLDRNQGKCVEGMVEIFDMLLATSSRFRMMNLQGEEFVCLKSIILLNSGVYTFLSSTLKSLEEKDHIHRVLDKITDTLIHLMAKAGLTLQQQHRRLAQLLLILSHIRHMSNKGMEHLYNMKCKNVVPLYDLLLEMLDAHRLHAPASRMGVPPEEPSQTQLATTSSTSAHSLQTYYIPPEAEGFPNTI
# Outline: (§1)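 Mice aged 20 days at start, dosed sc once daily for 3 days (0.1 mL injections, arachis oil vehicle); vehicle-only control group. Killed 24 h after last dose; body weight recorded; uteri fixed in Bouin's solution 12 h, trimmed of connective tissue, washed with saturated alcoholic LiCl, dried 100 °C for 24 h, then weighed.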
# [4] = target: T2, Estrogen receptor (Mus musculus); assay: Uterotrophic effect in mice as uterus dry weight(mg) compared to body weight(g) at 100 ug/day dose; assay type: functional, tissue-based; outline: as §1
# [5] = target: T2, Estrogen receptor (Mus musculus); assay: Uterotrophic effect in mice as uterus dry weight(mg) compared to body weight(g) at 20 ug/day dose; assay type: functional, tissue-based; outline: as §1
# [6] = target: T2, Estrogen receptor (Mus musculus); assay: Uterotrophic effect in mice as uterus dry weight(mg) compared to body weight(g) at 4 ug/day dose; assay type: functional, tissue-based; outline: as §1
# [7] = target: T2, Estrogen receptor (Mus musculus); assay: Anti-uterotrophic effect in mice as uterus dry weight(mg) compared to body weight(g) at 0 ug/day dose; assay type: functional, tissue-based; outline: as §1
# [8] = target: T2, Estrogen receptor (Mus musculus); assay: Anti-uterotrophic effect in mice as uterus dry weight(mg) compared to body weight(g) at 10 ug/day dose; assay type: functional, tissue-based; outline: as §1
# [9] = target: T2, Estrogen receptor (Mus musculus); assay: Anti-uterotrophic effect in mice as uterus dry weight(mg) compared to body weight(g) at 2 ug/day dose; assay type: functional, tissue-based; outline: as §1
# [10] = target: T2, Estrogen receptor (Mus musculus); assay: Uterotrophic effect in mice as uterus dry weight(mg) compared to body weight(g) at 500 ug/day dose; assay type: functional, tissue-based; outline: as §1
# [11] = target: T2, Estrogen receptor (Mus musculus); assay: Anti-uterotrophic effect in mice as uterus dry weight(mg) compared to body weight(g) at 25 ug/day dose; assay type: functional, tissue-based; outline: as §1
# [12] = target: T2, Estrogen receptor (Mus musculus); assay: Anti-uterotrophic effect in mice as uterus dry weight(mg) compared to body weight(g) at 250 ug/day dose; assay type: functional, tissue-based; outline: as §1
# [13] = target: T1, Estrogen receptor (Bos taurus); assay: Ratio of association constants for estradiol and compound in estrogen receptor binding assay; assay type: protein assay
# [14] = species: Mus musculus; assay: Inhibition of estrone-stimulated uterine growth in mice at 2 ug
# [15] = species: Mus musculus; assay: Inhibition of estrone-stimulated uterine growth in mice at 10 ug
# [16] = target: T2, Estrogen receptor (Mus musculus); assay: Uterotrophic effect in mice as uterus dry weight(mg) compared to body weight(g) at 1000 ug/day dose; assay type: functional, tissue-based; outline: as §1
# [17] = target: T2, Estrogen receptor (Mus musculus); assay: Uterotrophic effect in mice as uterus dry weight(mg) compared to body weight(g) at 24 ug/day dose; assay type: functional, tissue-based; outline: as §1
# [18] = target: T2, Estrogen receptor (Mus musculus); assay: Uterotrophic effect in mice as uterus dry weight(mg) compared to body weight(g) at 250 ug/day dose; assay type: functional, tissue-based; outline: as §1
# [19] = target: T2, Estrogen receptor (Mus musculus); assay: Anti-uterotrophic effect in mice as uterus dry weight(mg) compared to body weight(g) at 100 ug/day dose; assay type: functional, tissue-based; outline: as §1
# [20] = target: T2, Estrogen receptor (Mus musculus); assay: Anti-uterotrophic effect in mice as uterus dry weight(mg) compared to body weight(g) at 1000 ug/day dose; assay type: functional, tissue-based; outline: as §1
# [21] = target: T2, Estrogen receptor (Mus musculus); assay: Uterotrophic effect in mice as uterus dry weight(mg) compared to body weight(g) at 80 ug/day dose; assay type: functional, tissue-based; outline: as §1
# [22] = target: T2, Estrogen receptor (Mus musculus); assay: Uterotrophic effect in mice as uterus dry weight(mg) compared to body weight(g) at 8 ug/day dose; assay type: functional, tissue-based; outline: as §1
# [23] = target: T2, Estrogen receptor (Mus musculus); assay: Anti-uterotrophic effect in mice as uterus dry weight(mg) compared to body weight(g) at 5 ug/day dose; assay type: functional, tissue-based; outline: as §1
# [24] = species: Mus musculus; assay: Inhibition of estrone-stimulated uterine growth in mice at 5 ug
# [25] = species: Mus musculus; assay: Inhibition of estrone-stimulated uterine growth in mice at 25 ug
# [26] = species: Mus musculus; assay: Inhibition of estrone-stimulated uterine growth in mice at 100 ug
# [27] = species: Mus musculus; assay: Inhibition of estrone-stimulated uterine growth in mice at 250 ug
# [28] = species: Mus musculus; assay: Inhibition of estrone-stimulated uterine growth in mice at 1000 ug
# [29] = species: Mus musculus; assay: Inhibition of estrone-stimulated uterine growth in mice at 5 ug; remark: listed apart in the source
# [30] = target: T2, Estrogen receptor (Mus musculus); assay: Uterotrophic effect in mice as uterus dry weight(mg) compared to body weight(g) at 240 ug/day dose; assay type: functional, tissue-based; outline: as §1
# [31] = target: T2, Estrogen receptor (Mus musculus); assay: Uterotrophic effect in mice as uterus dry weight(mg) compared to body weight(g) at 10 ug/day dose; assay type: functional, tissue-based; outline: as §1
# [32] = target: T2, Estrogen receptor (Mus musculus); assay: Anti-uterotrophic effect in mice as uterus dry weight(mg) compared to body weight(g) at 500 ug/day dose; assay type: functional, tissue-based; outline: as §1
# [33] = target: T2, Estrogen receptor (Mus musculus); assay: Uterotrophic effect in mice as uterus dry weight(mg) compared to body weight(g) at 2 ug/day dose; assay type: functional, tissue-based; outline: as §1
# [34] = target: T2, Estrogen receptor (Mus musculus); assay: Uterotrophic effect in mice as uterus dry weight(mg) compared to body weight(g) at 50 ug/day dose; assay type: functional, tissue-based; outline: as §1
Ka [1] [M⁻¹],RA [2],RAC [13],Structure (SMILES),Effect [3],Effect [7],Effect [8],Effect [9],Effect [11],Effect [12],Inhibition [14] [%],Inhibition [15] [%],Effect [16],Effect [17],Effect [18],Effect [19],Effect [20],Effect [21],Effect [22],Effect [23],Inhibition [25] [%],other results
2.8e+07,0.0042,0.0039,CCC(CC)(c1cccc(O)c1)C(CC)(CC)c1cccc(O)c1,15.4,15.6,32.8,27.4,38,42.9,47,23,–,–,–,–,–,–,–,–,–,Effect [4]: 52.7; Effect [5]: 35.8; Effect [6]: 23.1; Effect [10]: 52.4
4.8e+07,0.005,0.0046,CCC(CC)(c1ccc(O)cc1)C(CC)(CC)c1ccc(O)cc1,9.2,14,34.6,31.3,36.4,43.2,24.6,10.3,–,23.6,–,–,–,31.9,15.3,–,2.2,Effect [30]: 43.7
1.8e+07,0.0027,0.0025,CCC(C)(c1ccc(O)cc1)C(C)(CC)c1ccc(O)cc1 (centres undefined),15.4,14,34.6,–,34,–,–,10.4,–,–,50.1,38.2,–,–,–,–,13.1,Effect [31]: 34.7; Effect [32]: 42.2; Effect [33]: 24.6; Effect [34]: 39.1

# More lines, now with the values behind:
Structure (SMILES),Ka [1] [M⁻¹],RA [2],RAC [13],Effect [3],Effect [7],Effect [8],Effect [9],Effect [11],Effect [12],Inhibition [14] [%],Inhibition [15] [%],Effect [16],Effect [17],Effect [18],Effect [19],Effect [20],Effect [21],Effect [22],Effect [23],Inhibition [25] [%],other results
CC(C)(c1cccc(O)c1)C(C)(C)c1cccc(O)c1,6.7e+07,0.01,0.0093,9.2,11.2,–,–,28.7,19.4,–,–,13.4,15.7,14.6,20.4,23.4,15.4,9.8,33.9,43.2,Inhibition [24]: 26.5%; Inhibition [26]: 70.3%; Inhibition [27]: 73.6%; Inhibition [28]: 60.5%
CC(C)(c1ccc(O)cc1)C(C)(C)c1ccc(O)cc1,7.3e+07,0.011,0.01,9.2,11.2,–,–,28,19.3,–,–,14.3,15.7,13.3,19.4,24.4,15.8,10.6,37.3,45.4,Inhibition [29]: 15.4%; Inhibition [26]: 73.5%; Inhibition [27]: 73.5%; Inhibition [28]: 57.3%
CCC(c1cccc(O)c1)C(CC)c1cccc(O)c1 (centres undefined),3.5e+08,0.052,0.048,–,–,–,–,–,–,–,–,–,–,–,–,–,–,–,–,–,–
